The values that follow come from ChEMBL document CHEMBL1143619, “Synthesis and biological evaluation of aminopolyamines” (J Med Chem, 2005).

Experiment [1] addresses T1, Ornithine decarboxylase (Mus musculus) (UniProt P00860).
T1 sequence (whole entry): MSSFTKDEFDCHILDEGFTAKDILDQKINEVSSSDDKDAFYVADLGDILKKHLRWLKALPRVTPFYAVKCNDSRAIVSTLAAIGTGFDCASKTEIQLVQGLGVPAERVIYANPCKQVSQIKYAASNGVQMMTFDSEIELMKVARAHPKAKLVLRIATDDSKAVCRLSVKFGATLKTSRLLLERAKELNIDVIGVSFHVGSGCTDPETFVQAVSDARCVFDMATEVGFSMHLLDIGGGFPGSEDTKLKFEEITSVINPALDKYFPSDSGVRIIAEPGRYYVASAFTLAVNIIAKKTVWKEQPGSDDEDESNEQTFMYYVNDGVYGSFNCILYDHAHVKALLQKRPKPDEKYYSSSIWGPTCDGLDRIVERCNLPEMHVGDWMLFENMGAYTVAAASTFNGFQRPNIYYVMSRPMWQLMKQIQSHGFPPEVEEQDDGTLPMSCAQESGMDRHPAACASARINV
The experiment can be described thus: Effect on Ornithine Decarboxylase (ODC) activity in L1210 cells at 1 uM for 4 hr. The format is functional, cell-based.

In experiment [2] the target is Spermidine/spermine N(1)-acetyltransferase (SAT) (Mus musculus) (UniProt Q6P8J2+P48026). The experiment can be described thus: Effect on Spermidine/spermine N1-acetyl transferase (SSAT) activity in L1210 cells at 10 uM for 48h. The format is functional, cell-based.
The test system of experiment [3] is L1210. The experiment is described as follows: Inhibitory activity against L1210 cell growth for 96h. The experiment is classed as functional, cell-based. To be noted: Mus musculus, L1210, 96 h. In a few lines: (§1)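 Murine leukemia L1210 cells grown with nine extracellular drug concentrations (0, 0.03, 0.1, 0.3, 1.0, 3, 10, 30, 100 µM); IC50 estimated from growth curves at 48 or 96 h; mean of at least two experiments.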

Experiment [4] deals with L1210. The experiment can be described thus: Effect on spermidine (SPD) levels after 48 hr treatment at 50 uM in L1210 cells. The format is functional, Mus musculus.
The subject of experiment [5] is L1210. The experiment can be described thus: Cellular concentration expressed in L1210 cells. The experiment is classed as functional, Mus musculus.
In experiment [6] the test system is L1210. The experiment can be described thus: Effect on Putrescine (PUT) levels after 48 h treatment at 50 uM in L1210 cells. The format is functional, Mus musculus.
The subject of experiment [7] is L1210. The experiment is described as follows: Ability to inhibit [3H]SPD transport by L1210 cells. The experiment is classed as functional, cell-based, Mus musculus. An outline of the steps:
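Ki from analogue inhibition of [3H]spermidine transport into murine leukemia L1210 cells, analysed as substrate-competitive inhibition; mean of at least two or three experiments.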

The nature of experiment [8]: Effect on S-Adenosyl-methionine decarboxylase (AdoMetDC) activity in L1210 cells at 1 uM for 6 hr.
Experiment [9] relates to L1210. The experiment is described as follows: Inhibitory activity against L1210 cell growth for 48 hr. The format is functional, cell-based. The following applies: Mus musculus, L1210, 48 h. An outline of the steps:
as §1

Experiment [10] deals with L1210. The experiment can be described thus: Effect on spermine (SPM) levels after 48 hr treatment at 50 uM in L1210 cells. The experiment is classed as functional, Mus musculus.
Experiment [11] deals with L1210. The experiment is described as follows: Effect on spermine (SPM) levels after 48 h treatment at 150 uM in L1210 cells. The experiment is classed as functional, Mus musculus.
The test system of experiment [12] is L1210. The experiment can be described thus: Effect on Putrescine (PUT) levels after 48 hr treatment at 150 uM in L1210 cells. The experiment is classed as functional, Mus musculus.
The test system of experiment [13] is L1210. The experiment can be described thus: Effect on spermidine (SPD) levels after 48 hr treatment at 150 uM in L1210 cells. The experiment is classed as functional, Mus musculus.
The subject of experiment [14] is L1210. The experiment is described as follows: Effect on spermidine (SPD) levels after 48 hr treatment at 500 uM in L1210 cells. The format is functional, Mus musculus.
Experiment [15] deals with L1210. The experiment can be described thus: Effect on spermine (SPM) levels after 48 hr treatment at 500 uM in L1210 cells. The experiment is classed as functional, Mus musculus.
In experiment [16] the test system is L1210. The experiment is described as follows: Effect on Putrescine (PUT) levels after 48 hr treatment at 500 uM in L1210 cells. The format is functional, Mus musculus.

Sequence of Spermidine/spermine N(1)-acetyltransferase (SAT) (Mus musculus) (P48026 whole entry, looked up): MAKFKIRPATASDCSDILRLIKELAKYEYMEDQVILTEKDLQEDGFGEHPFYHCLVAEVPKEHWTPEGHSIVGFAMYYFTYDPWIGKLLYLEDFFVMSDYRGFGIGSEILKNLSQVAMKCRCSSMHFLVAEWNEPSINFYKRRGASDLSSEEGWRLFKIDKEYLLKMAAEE
Sequence of Spermidine/spermine N(1)-acetyltransferase (SAT) (Mus musculus) (Q6P8J2 whole entry, looked up): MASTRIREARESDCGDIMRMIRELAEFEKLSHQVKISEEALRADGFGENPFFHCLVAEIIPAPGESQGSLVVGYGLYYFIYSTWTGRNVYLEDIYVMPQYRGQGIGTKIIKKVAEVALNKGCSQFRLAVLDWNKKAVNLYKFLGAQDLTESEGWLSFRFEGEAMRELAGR

What is called IC50 is the concentration needed to halve the response being measured. The Ki is the dissociation constant of the complex between target and ligand, obtained from inhibition or displacement. `CCNCCCNCCC(N)CNCCCNCC` (stereo not drawn): the Activity in experiment [1] was found to be 16%; in experiment [2] it was 667%; in the experiment with L1210 [4], 7; in the experiment on L1210 [6], 26; in [8], 58%; in the experiment with L1210 [10] it was 32. Also, the concentration for half-maximal inhibition (IC50) came out at 0.4 µM in the experiment with L1210 [3] and 8 µM in the experiment with L1210 [9]. In the experiment on L1210 [5], this compound came in with a Cellular concentration of 3.1 nmol/10^6 cells. In the experiment with L1210 [7], the Ki amounted to 33.7 µM.

In the case of `CCNCCCNCCCCNCCCNCC` [BIS(ETHYL)SPERMINE], the Activity in the experiment on L1210 [11] is 22; in the experiment on L1210 [12], 0; in experiment [8], 28%; in the experiment with L1210 [13] it was 0. This compound also had a Cellular concentration in the experiment on L1210 [5] of 1.78 nmol/10^6 cells.

Regarding `FC(F)(F)CNCCCNCCCCNCCCNCC(F)(F)F`, the Activity in the experiment on L1210 [14] was determined as 94; in experiment [1], 100%; in experiment [2] it was 97%; in the experiment on L1210 [15], 116; in experiment [8] it was 100%; in the experiment on L1210 [16] it was 87. This compound also gave an IC50 with L1210 [3] of more than 100 µM. In addition, in the experiment with L1210 [5], the Cellular concentration was less than 0.02 nmol/10^6 cells.
